The target in one experiment is MEK1–KSR1 (Homo sapiens, UniProt Q02750). The experiment in a line: Co-IP of MEK1 and FLAG-tagged KSR1 from treated HEK293T cells. The experiment is classed as cell-based. The settings on record: 1 μM compound, 24 h. The procedure, abridged:
(§1)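 HEK293T cells (350,000/well) were transfected 24 h after seeding using Fugene HD. FLAG-BRAF or FLAG-KSR1 was given at 1 μg ml−1 for FLAG pulldown, or 0.5 μg ml−1 for endogenous MEK1 pulldown, each with 9 μg ml−1 carrier DNA. After 24 h, cells got 1 μM compound (0.1% DMSO) for 24 h. 100 μg of lysate was captured on anti-FLAG, anti-MEK1 or normal IgG beads (1 h, 4 °C), then eluted and western blotted for BRAF, MEK1 and FLAG.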

A further experiment has as its target MEK1–NL + BRAF-V600E (Homo sapiens, UniProt Q02750). Nature of the experiment: MEK1–NL NanoBRET coexpression assay with BRAF-V600E. Format: binding. The settings on record: 1 μM Tram-bo.
For another experiment, the target named is MEK1–BRAF (Homo sapiens, UniProt Q02750). The experiment in a line: Co-IP of MEK1 and FLAG-tagged BRAF from treated HEK293T cells. The settings on record: 1 μM compound, 24 h. Format: cell-based. In short, it runs like this: as §1
The target of experiment [1] is 14–3–3–NL + MEK1 + BRAF-R509H (Homo sapiens, UniProt Q02750). The experiment in a line: 14–3–3–NL NanoBRET assay with dimer mutant BRAF-R509H. The settings on record: 14–3–3–NL–Tram-bo assay configuration. Format: binding.
Experiment [2] addresses 14–3–3–NL + MEK1 + KSR1-R665H (Homo sapiens, UniProt Q02750). The experiment in a line: 14–3–3–NL NanoBRET assay with dimer mutant KSR1-R665H. The note with it: 14–3–3–NL–Tram-bo assay configuration. The experiment is classed as binding.
In experiment [3] the target is 14–3–3–NL + MEK1 + CRAF-R401H (Homo sapiens, UniProt Q02750). The experiment in a line: 14–3–3–NL NanoBRET assay with dimer mutant CRAF-R401H. Format: binding. The settings on record: 14–3–3–NL–Tram-bo assay configuration.

In the case of `CNS(=O)(=O)Nc1nccc(Cc2c(C)c3ccc(Oc4ncccn4)cc3oc2=O)c1F` [CH5126766], the “effect on MEK1–KSR1 interaction (co-IP)” value on MEK1–KSR1 is on record as “stabilized”. Besides, the “decrease in potency (calculated Ki) with BRAF-V600E versus WT BRAF” value at MEK1–NL + BRAF-V600E was ~ 100 fold. The “effect on MEK1–BRAF interaction (co-IP)” value on MEK1–BRAF is on record as “stabilized”. In addition, the “change in potency, BRAF-R509H versus BRAF” value in experiment [1] is “insensitive”.

Take `O=C(c1ccc(F)c(F)c1Nc1ccc(I)cc1F)N1CC(O)([C@@H]2CCCCN2)C1` [cobimetinib]: in experiment [1], the “change in potency, BRAF-R509H versus BRAF” value is “significant increase in potency”. In addition, the “change in potency, KSR1-R665H versus KSR1” value in experiment [2] is listed as “decrease in potency”.

With `CC(=O)Nc1cccc(-n2c(=O)n(C3CC3)c(=O)c3c(Nc4ccc(I)cc4F)n(C)c(=O)c(C)c32)c1` [trametinib], the “effect on MEK1–BRAF interaction (co-IP)” value at MEK1–BRAF is “specifically reduced”. Also, in experiment [1], the “change in potency, BRAF-R509H versus BRAF” value is “insensitive”. Further, in experiment [2], the “change in potency, KSR1-R665H versus KSR1” value is on record as “small but significant decrease in potency”.

As for trametiglue, the “effect on MEK1–KSR1 interaction (co-IP)” value at MEK1–KSR1 is “stabilized”. Besides, the “effect on MEK1–BRAF interaction (co-IP)” value on MEK1–BRAF is given as “stabilized”. Further, the “change in potency, CRAF-R401H versus CRAF” value in experiment [3] was “decrease in potency”. Moreover, the “change in potency, BRAF-R509H versus BRAF” value in experiment [1] is on record as “insensitive”. In addition, the “change in potency, KSR1-R665H versus KSR1” value in experiment [2] is on record as “decrease in potency”.
